Measurements taken from ChEMBL document CHEMBL3102713, “The cytotoxic effect of 2-acylated-1,4-naphthohydroquinones on leukemia/lymphoma cells” (Bioorg Med Chem, 2014).

Experiments:
CCRF-CEM [1] = assay: Cytotoxicity against human CCRF-CEM cells assessed as cell viability after 72 hrs by MTS assay; format: functional, cell-based
Procedure, shortened: (§1)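 Cells seeded at 10,000 per well in 96-well plates; leukemia/lymphoma lines in RPMI, Hs27 fibroblasts in DMEM, both with 10% heat-inactivated FBS, penicillin and streptomycin, 37 °C, 5% CO2. Exposed to doubling concentrations from 1.56 to 100 µM for 72 h, then MTS added for 4 h. Absorbance read at 490 nm, reference 650 nm, cell-free background subtracted. Viability expressed relative to 1% DMSO solvent control. Eight replicates. IC50 is the concentration giving 50% inhibition of formazan conversion versus untreated cells.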

[2] = Cytotoxicity against human NALM6 cells assessed as cell viability after 72 hrs by MTS assay; format: functional, cell-based; conditions: NALM-6, 72 h; procedure, shortened: as §1
Ramos = assay: Cytotoxicity against human Ramos cells assessed as cell viability after 72 hrs by MTS assay; format: functional, cell-based; procedure, shortened: as §1
HS27 = assay: Cytotoxicity against human HS27 cells assessed as cell viability after 72 hrs by MTS assay; format: cell-based; conditions: HS27, 72 h; procedure, shortened: as §1
Jurkat = assay: Cytotoxicity against human Jurkat cells assessed as cell viability after 72 hrs by MTS assay; format: functional, cell-based; procedure, shortened: as §1
CCRF-CEM [3] = assay: Induction of apoptosis in human CCRF-CEM cells using fluorogenic substrate assessed as caspase 3 activation at 50 uM after 8 hrs by measuring viable cells using flow cytometric analysis (reference value: 93.9%); format: functional
Procedure, shortened: (§2)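 CEM cells were seeded at 50,000 per well in RPMI with 10% FBS and exposed for 8 h at 37 °C, with CCCP (50 µM) as positive control and untreated and 1% DMSO controls. Cells were labelled with NucView 488 caspase-3/7 live-cell fluorogenic substrate. Green-positive cells were counted by flow cytometry (FL1 vs FL2 dot plots), about 10,000 events per sample, in triplicate.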

CCRF-CEM [4] = assay: Cytotoxicity against human CCRF-CEM cells assessed as intact mitochondrial membrane potential at 50 uM after 8 hrs by JC-1 red/green staining-based flow cytometry analysis (reference value: 96.7%); format: functional
CCRF-CEM [5] = assay: Induction of apoptosis in human CCRF-CEM cells using fluorogenic substrate assessed as caspase 3 activation at 50 uM after 8 hrs by measuring early apoptotic cells using flow cytometric analysis (reference value: 6.1%); format: functional; procedure, shortened: as §2
CCRF-CEM [6] = assay: Induction of apoptosis in human CCRF-CEM cells assessed as caspase 3 activation at 50 uM after 8 hrs by measuring necrotic cells using flow cytometric analysis relative to control; format: functional; procedure, shortened: as §2
CCRF-CEM [7] = assay: Cytotoxicity against human CCRF-CEM cells assessed as mitochondrial membrane depolarization at 50 uM after 8 hrs by JC-1 red/green staining-based flow cytometry analysis (reference value: 3.3%); format: functional
CCRF-CEM [8] = assay: Induction of apoptosis in human CCRF-CEM cells using fluorogenic substrate assessed as caspase 3 activation at 50 uM after 8 hrs by measuring late apoptotic cells using flow cytometric analysis relative to control; format: functional; procedure, shortened: as §2
CCRF-CEM [9] = assay: Induction of apoptosis in human CCRF-CEM cells assessed as viable cells at 10 uM after 72 hrs by measuring phosphatidylserine translocation using annexin V-FITC/propidium iodide staining-based flow cytometric analysis (reference value: 98.7%); format: functional; conditions: read-out: Activity
CCRF-CEM [10] = assay: Induction of apoptosis in human CCRF-CEM cells assessed as caspase 3 activation at 10 uM after 8 hrs by measuring late apoptotic cells using flow cytometric analysis relative to control; format: functional
CCRF-CEM [11] = assay: Cytotoxicity against human CCRF-CEM cells assessed as mitochondrial membrane depolarization at 10 uM after 6 hrs by JC-1 red/green staining-based flow cytometry analysis (reference value: 3.3%); format: functional
CCRF-CEM [12] = assay: Cytotoxicity against human CCRF-CEM cells assessed as mitochondrial membrane depolarization at 10 uM after 8 hrs by JC-1 red/green staining-based flow cytometry analysis (reference value: 3.3%); format: functional
CCRF-CEM [13] = assay: Induction of apoptosis in human CCRF-CEM cells assessed as late apoptotic cells at 10 uM after 72 hrs by measuring phosphatidylserine translocation using annexin V-FITC/propidium iodide staining-based flow cytometric analysis (reference value: 0.1%); format: functional
CCRF-CEM [14] = assay: Induction of apoptosis in human CCRF-CEM cells using fluorogenic substrate assessed as caspase 3 activation at 10 uM after 8 hrs by measuring early apoptotic cells using flow cytometric analysis (reference value: 3.9%); format: functional
CCRF-CEM [15] = assay: Induction of apoptosis in human CCRF-CEM cells using fluorogenic substrate assessed as caspase 3 activation at 1 uM after 8 hrs by measuring viable cells using flow cytometric analysis (reference value: 96.1%)
CCRF-CEM [16] = assay: Induction of apoptosis in human CCRF-CEM cells assessed as early apoptotic cells at 10 uM after 72 hrs by measuring phosphatidylserine translocation using annexin V-FITC/propidium iodide staining-based flow cytometric analysis (reference value: 0.8%); format: functional
CCRF-CEM [17] = assay: Induction of apoptosis in human CCRF-CEM cells assessed as necrotic cells at 10 uM after 72 hrs by measuring phosphatidylserine translocation using annexin V-FITC/propidium iodide staining-based flow cytometric analysis (reference value: 0.4%); format: functional
CCRF-CEM [18] = assay: Cytotoxicity against human CCRF-CEM cells assessed as intact mitochondrial membrane potential at 10 uM after 6 hrs by JC-1 red/green staining-based flow cytometry analysis (reference value: 96.7%); format: functional
CCRF-CEM [19] = assay: Induction of apoptosis in human CCRF-CEM cells assessed as caspase 3 activation at 10 uM after 8 hrs by measuring necrotic cells using flow cytometric analysis relative to control; format: functional
CCRF-CEM [20] = assay: Cytotoxicity against human CCRF-CEM cells assessed as intact mitochondrial membrane potential at 10 uM after 8 hrs by JC-1 red/green staining-based flow cytometry analysis (reference value: 96.7%); format: functional
CCRF-CEM [21] = assay: Cytotoxicity against human CCRF-CEM cells assessed as mitochondrial membrane depolarization at 10 uM by JC-1 red/green staining-based flow cytometry analysis; format: functional, cell-based; conditions: TDE = time-dependent effect
CCRF-CEM [22] = assay: Induction of apoptosis in human CCRF-CEM cells assessed as necrotic cells at 50 uM after 72 hrs by measuring phosphatidylserine translocation using annexin V-FITC/propidium iodide staining-based flow cytometric analysis (reference value: 0.4%); format: functional
CCRF-CEM [23] = assay: Induction of apoptosis in human CCRF-CEM cells assessed as late apoptotic cells at 50 uM after 72 hrs by measuring phosphatidylserine translocation using annexin V-FITC/propidium iodide staining-based flow cytometric analysis (reference value: 0.1%); format: functional
CCRF-CEM [24] = assay: Induction of apoptosis in human CCRF-CEM cells assessed as viable cells at 50 uM after 72 hrs by measuring phosphatidylserine translocation using annexin V-FITC/propidium iodide staining-based flow cytometric analysis (reference value: 98.7%); format: functional; conditions: read-out: Activity
CCRF-CEM [25] = assay: Induction of apoptosis in human CCRF-CEM cells assessed as early apoptotic cells at 50 uM after 72 hrs by measuring phosphatidylserine translocation using annexin V-FITC/propidium iodide staining-based flow cytometric analysis (reference value: 0.8%); format: functional

SMILES	IC50 (CCRF-CEM [1]) [µM]	IC50 [2] [nM]	IC50 (Ramos) [nM]	IC50 (HS27) [µM]	IC50 (Jurkat) [µM]	further results
COc1ccc(C(=O)c2cc(O)c3ccccc3c2O)cc1	0.01	880	660	4.97	2.78	–
O=C(c1ccccc1)c1cc(O)c2ccccc2c1O	5.44	2580	4130	8.3	6.35	–
N#CC(C#N)=NNc1cccc(Cl)c1 [CARBONYL CYANIDE M-CHLOROPHENYLHYDRAZONE]	–	–	–	–	–	Activity (CCRF-CEM [3]): 66.3%; Activity (CCRF-CEM [4]): 0%; Activity (CCRF-CEM [5]): 32.6%; Activity (CCRF-CEM [6]): 0%; Activity (CCRF-CEM [7]): 100%; Activity (CCRF-CEM [8]): 1.1%
CCC(=O)c1cc(O)c2ccccc2c1O	3.95	2020	2490	18	4.54	–
CCCCCCCCCCCC(=O)c1cc(O)c2ccccc2c1O	5.99	5800	980	43.8	6.56	viability at 10 µM (CCRF-CEM [9]): 0.5%; Activity (CCRF-CEM [10]): 0%; Activity (CCRF-CEM [11]): 36.8%; Activity (CCRF-CEM [12]): 62.3%; Activity (CCRF-CEM [13]): 3.7%; Activity (CCRF-CEM [14]): 35.2%; Activity (CCRF-CEM [15]): 64.8%; Activity (CCRF-CEM [16]): 92.8%; Activity (CCRF-CEM [17]): 3%; Activity (CCRF-CEM [18]): 63.2%; Activity (CCRF-CEM [19]): 0%; Activity (CCRF-CEM [20]): 37.7%; Activity (CCRF-CEM [21]): tde
C/C=C/C(=O)c1cc(O)c2ccccc2c1O	3.19	4630	4250	37.1	6.24	Activity (CCRF-CEM [22]): 19.8%; Activity (CCRF-CEM [23]): 0.4%; viability at 50 µM (CCRF-CEM [24]): 78.6%; Activity (CCRF-CEM [25]): 1.3%
CC(=O)c1cc(O)c2ccccc2c1O	5.24	5090	750	9.87	5.6	–
Cc1ccc(C(=O)c2cc(O)c3ccccc3c2O)cc1	0.74	2410	520	4.37	3.35	–
